Broadly, the Kd is a measure of binding affinity in units of concentration.

Here are results for 4 compounds from article PMC4990137 (ACS chemical biology, 2016).

Test [1] deals with T1, LTBP1 (Rhodnius prolixus, UniProt Q7YT09).
T1 sequence (Q7YT09 18-173): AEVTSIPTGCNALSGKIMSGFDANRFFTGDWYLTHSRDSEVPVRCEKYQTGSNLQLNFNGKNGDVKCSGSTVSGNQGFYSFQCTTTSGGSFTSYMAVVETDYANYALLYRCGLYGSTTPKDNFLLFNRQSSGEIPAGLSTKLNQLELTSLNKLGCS
The test can be described thus: isothermal titration calorimetry, single-site fit. In kind it is binding. A general note: Isothermal titration calorimetry measures the heat released or taken up as one component is titrated into another.

The target of test [2] is T2, LTBP1 (Rhodnius prolixus, UniProt Q7YT09, Y131A).
T2 sequence (Q7YT09 18-173 Y131A): T1 sequence (Q7YT09 18-173)
The test can be described thus: isothermal titration calorimetry, single-site fit. Format: binding. Put shortly:
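Titrated by ITC at 30 °C in 20 mM Tris HCl, pH 7.5, 150 mM NaCl, with 2 µM protein in the cell and 10 µL injections of ligand. Eicosanoid ligand solutions were prepared by removing ethanol and sonicating with buffer. Injection enthalpies were fitted to a single-site binding model.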

For `CCCCC/C=C\C[C@@H](O)/C=C/C=C/C=C\[C@@H](O)CCCC(=O)O` [LTB4], binding at LTBP1 [1] was characterised by a dissociation constant (Kd) of 238 nM.
The compound `CCCCC/C=C\C\C=C/C=C/C=C/[C@@H](SC[C@H](NC(=O)CC[C@H](N)C(=O)O)C(=O)NCC(=O)O)[C@@H](O)CCCC(=O)O` [LTC4] had a Kd at LTBP1 [2] of 47.6 nM.
On the same count and under the same terms, the figure for `CCCCC/C=C\C\C=C/C=C/C=C/[C@@H](SC[C@H](N)C(=O)NCC(=O)O)[C@@H](O)CCCC(=O)O` [LTD4] is 47.6 nM.
Take `CCCCC/C=C\C\C=C/C=C/C=C/[C@@H](SC[C@H](N)C(=O)O)[C@@H](O)CCCC(=O)O` [LTE4]: the Kd on LTBP1 [1] was 2.13 nM.
